# Measurements from ChEMBL document CHEMBL3853294, “Design, synthesis and biological evaluation of novel HSP70 inhibitors: N, N'-disubstituted thiourea derivatives” (Eur J Med Chem, 2016).
# Species: Homo sapiens
# Test: Inhibition of HSP70 in human BT/LapR1.0 cells assessed as potentiation of 1 uM of lapatinib-induced growth inhibition after 72 hrs by measuring coefficient of drug interaction by cell titer-glo based luminescence assay
# Settings: not given
row,SMILES,Activity
1,COc1cc(/C=C/C(=O)NC(NC(=S)NC2CCCCC2)C(C)C)cc(OC)c1OC (stereo unspecified),0.8
2,O=C(/C=C/c1ccccc1)NC(NC(=S)Nc1ccccc1)C1CC1 (stereo unspecified),< 1
3,CC(C)CC(NC(=O)/C=C/c1ccccc1)NC(=S)NC1CCCCC1 (stereo unspecified),< 1
4,COc1cc(/C=C/C(=O)NC(NC(=S)Nc2cccnc2)C2CC2)cc(OC)c1OC (stereo unspecified),< 1
5,Cc1ccccc1NC(=S)NC(CC(C)C)NC(=O)/C=C/c1ccccc1 (stereo unspecified),< 1
6,COc1cc(/C=C/C(=O)NC(NC(=S)Nc2ccccc2C)C(C)(C)C)cc(OC)c1OC (stereo unspecified),< 1
7,CC(C)(C)C(NC(=O)/C=C/c1ccccc1)NC(=S)Nc1ccccc1 (stereo unspecified),< 1
8,COc1cc(/C=C/C(=O)NC(NC(=S)Nc2ccccc2)C(C)(C)C)cc(OC)c1OC (stereo unspecified),< 1

# Target: Chaperone protein DnaK (Escherichia coli) (UniProt P0A6Y8)
# Test: Inhibition of Escherichia coli DnaK ATPase activity at 200 uM incubated on shaker for 10 mins followed by 30 mins incubation by malachite green reagent based colorimetric assay
# Settings: not given
row,inhibition [%],SMILES
1,< 20,COc1cc(/C=C/C(=O)NC(NC(=S)NC2CCCCC2)C(C)C)cc(OC)c1OC (stereo unspecified)
2,< 20,O=C(/C=C/c1ccccc1)NC(NC(=S)Nc1ccccc1)C1CC1 (stereo unspecified)
3,58.4,CC(C)CC(NC(=O)/C=C/c1ccccc1)NC(=S)NC1CCCCC1 (stereo unspecified)
4,< 20,COc1cc(/C=C/C(=O)NC(NC(=S)Nc2cccnc2)C2CC2)cc(OC)c1OC (stereo unspecified)
5,< 20,Cc1ccccc1NC(=S)NC(CC(C)C)NC(=O)/C=C/c1ccccc1 (stereo unspecified)
6,50.5,COc1cc(/C=C/C(=O)NC(NC(=S)Nc2ccccc2C)C(C)(C)C)cc(OC)c1OC (stereo unspecified)
7,< 20,CC(C)(C)C(NC(=O)/C=C/c1ccccc1)NC(=S)Nc1ccccc1 (stereo unspecified)
8,< 20,COc1cc(/C=C/C(=O)NC(NC(=S)Nc2ccccc2)C(C)(C)C)cc(OC)c1OC (stereo unspecified)

# Species: Homo sapiens
# Test: Inhibition of HSP70 in human BT/LapR1.0 cells assessed as potentiation of 1 uM of lapatinib-induced growth inhibition at 10 uM after 72 hrs by cell titer-glo based luminescence assay
# Settings: not given
# Outline: (§1)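 Cells were trypsinised and seeded at 5000 cells/well, then cultured 24 h at 37 °C. Compound was added at 10 µM, alone or with 1 µM lapatinib, and incubated 72 h at 37 °C. CellTiter-Glo reagent was added at a volume equal to the medium, followed by 3 min shaking and 10 min at room temperature. Luminescence (ATP) was read and normalised to the blank control group.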
row,SMILES,growth inhibition (GI) [%]
1,COc1cc(/C=C/C(=O)NC(NC(=S)NC2CCCCC2)C(C)C)cc(OC)c1OC (stereo unspecified),45.7
2,O=C(/C=C/c1ccccc1)NC(NC(=S)Nc1ccccc1)C1CC1 (stereo unspecified),27.8
3,CC(C)CC(NC(=O)/C=C/c1ccccc1)NC(=S)NC1CCCCC1 (stereo unspecified),33.4
4,COc1cc(/C=C/C(=O)NC(NC(=S)Nc2cccnc2)C2CC2)cc(OC)c1OC (stereo unspecified),55.7
5,Cc1ccccc1NC(=S)NC(CC(C)C)NC(=O)/C=C/c1ccccc1 (stereo unspecified),23.3
6,COc1cc(/C=C/C(=O)NC(NC(=S)Nc2ccccc2C)C(C)(C)C)cc(OC)c1OC (stereo unspecified),30.1
7,CC(C)(C)C(NC(=O)/C=C/c1ccccc1)NC(=S)Nc1ccccc1 (stereo unspecified),33
8,COc1cc(/C=C/C(=O)NC(NC(=S)Nc2ccccc2)C(C)(C)C)cc(OC)c1OC (stereo unspecified),48.8

# Tested on: not listed separately
# Test: Growth inhibition of human BT474 cells at 10 uM after 72 hrs by cell titer-glo based luminescence assay
# Parameters: species or system BT-474
# Settings: read-out: GI
# Outline: as §1
row,SMILES,"inhibition at 72 h, 10 µM [%]"
1,COc1cc(/C=C/C(=O)NC(NC(=S)NC2CCCCC2)C(C)C)cc(OC)c1OC (stereo unspecified),15.3
2,O=C(/C=C/c1ccccc1)NC(NC(=S)Nc1ccccc1)C1CC1 (stereo unspecified),3.8
3,CC(C)CC(NC(=O)/C=C/c1ccccc1)NC(=S)NC1CCCCC1 (stereo unspecified),13.5
4,COc1cc(/C=C/C(=O)NC(NC(=S)Nc2cccnc2)C2CC2)cc(OC)c1OC (stereo unspecified),8.6
5,Cc1ccccc1NC(=S)NC(CC(C)C)NC(=O)/C=C/c1ccccc1 (stereo unspecified),9.8
6,COc1cc(/C=C/C(=O)NC(NC(=S)Nc2ccccc2C)C(C)(C)C)cc(OC)c1OC (stereo unspecified),8.2
7,CC(C)(C)C(NC(=O)/C=C/c1ccccc1)NC(=S)Nc1ccccc1 (stereo unspecified),9.6
8,COc1cc(/C=C/C(=O)NC(NC(=S)Nc2ccccc2)C(C)(C)C)cc(OC)c1OC (stereo unspecified),2.2

# Tested on: BT-474
# Test: Potentiation of lapatinib-induced growth inhibition of human BT474 cells assessed as coefficient of drug interaction after 72 hrs by cell titer-glo based luminescence assay
# Format: functional
# Settings: not given
row,SMILES,Activity
1,COc1cc(/C=C/C(=O)NC(NC(=S)NC2CCCCC2)C(C)C)cc(OC)c1OC (stereo unspecified),0.82
2,O=C(/C=C/c1ccccc1)NC(NC(=S)Nc1ccccc1)C1CC1 (stereo unspecified),<1
3,CC(C)CC(NC(=O)/C=C/c1ccccc1)NC(=S)NC1CCCCC1 (stereo unspecified),0.77
4,COc1cc(/C=C/C(=O)NC(NC(=S)Nc2cccnc2)C2CC2)cc(OC)c1OC (stereo unspecified),<1
5,Cc1ccccc1NC(=S)NC(CC(C)C)NC(=O)/C=C/c1ccccc1 (stereo unspecified),0.84
6,COc1cc(/C=C/C(=O)NC(NC(=S)Nc2ccccc2C)C(C)(C)C)cc(OC)c1OC (stereo unspecified),<1
7,CC(C)(C)C(NC(=O)/C=C/c1ccccc1)NC(=S)Nc1ccccc1 (stereo unspecified),0.85
8,COc1cc(/C=C/C(=O)NC(NC(=S)Nc2ccccc2)C(C)(C)C)cc(OC)c1OC (stereo unspecified),<1

# Tested on: BT-474
# Test: Potentiation of lapatinib-induced growth inhibition of human BT474 cells at 10 uM after 72 hrs by cell titer-glo based luminescence assay
# Format: functional
# Settings: BT-474, 72 h, read-out: GI
# Outline: as §1
row,SMILES,inhibition of growth at 10 µM [%]
1,COc1cc(/C=C/C(=O)NC(NC(=S)NC2CCCCC2)C(C)C)cc(OC)c1OC (stereo unspecified),82.2
2,O=C(/C=C/c1ccccc1)NC(NC(=S)Nc1ccccc1)C1CC1 (stereo unspecified),81.4
3,CC(C)CC(NC(=O)/C=C/c1ccccc1)NC(=S)NC1CCCCC1 (stereo unspecified),84
4,COc1cc(/C=C/C(=O)NC(NC(=S)Nc2cccnc2)C2CC2)cc(OC)c1OC (stereo unspecified),85.2
5,Cc1ccccc1NC(=S)NC(CC(C)C)NC(=O)/C=C/c1ccccc1 (stereo unspecified),81.6
6,COc1cc(/C=C/C(=O)NC(NC(=S)Nc2ccccc2C)C(C)(C)C)cc(OC)c1OC (stereo unspecified),81.4
7,CC(C)(C)C(NC(=O)/C=C/c1ccccc1)NC(=S)Nc1ccccc1 (stereo unspecified),83.5
8,COc1cc(/C=C/C(=O)NC(NC(=S)Nc2ccccc2)C(C)(C)C)cc(OC)c1OC (stereo unspecified),83.2

# Tested on: not listed separately
# Test: Growth inhibition of human BT/LapR1.0 cells at 10 uM after 72 hrs by cell titer-glo based luminescence assay
# Settings: read-out: GI
# Outline: as §1
row,SMILES,"inhibition at 72 h, 10 µM [%]"
1,COc1cc(/C=C/C(=O)NC(NC(=S)NC2CCCCC2)C(C)C)cc(OC)c1OC (stereo unspecified),22.6
2,O=C(/C=C/c1ccccc1)NC(NC(=S)Nc1ccccc1)C1CC1 (stereo unspecified),8.7
3,CC(C)CC(NC(=O)/C=C/c1ccccc1)NC(=S)NC1CCCCC1 (stereo unspecified),19.8
4,COc1cc(/C=C/C(=O)NC(NC(=S)Nc2cccnc2)C2CC2)cc(OC)c1OC (stereo unspecified),12.3
5,Cc1ccccc1NC(=S)NC(CC(C)C)NC(=O)/C=C/c1ccccc1 (stereo unspecified),12.8
6,COc1cc(/C=C/C(=O)NC(NC(=S)Nc2ccccc2C)C(C)(C)C)cc(OC)c1OC (stereo unspecified),9.9
7,CC(C)(C)C(NC(=O)/C=C/c1ccccc1)NC(=S)Nc1ccccc1 (stereo unspecified),11.4
8,COc1cc(/C=C/C(=O)NC(NC(=S)Nc2ccccc2)C(C)(C)C)cc(OC)c1OC (stereo unspecified),2.9
